The values that follow come from the M2OR odorant receptor database.
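Note: active if original authors judged signal statistically different from baseline.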

One test addresses T1, UniProt Q3U0P3.
T1 sequence (whole entry): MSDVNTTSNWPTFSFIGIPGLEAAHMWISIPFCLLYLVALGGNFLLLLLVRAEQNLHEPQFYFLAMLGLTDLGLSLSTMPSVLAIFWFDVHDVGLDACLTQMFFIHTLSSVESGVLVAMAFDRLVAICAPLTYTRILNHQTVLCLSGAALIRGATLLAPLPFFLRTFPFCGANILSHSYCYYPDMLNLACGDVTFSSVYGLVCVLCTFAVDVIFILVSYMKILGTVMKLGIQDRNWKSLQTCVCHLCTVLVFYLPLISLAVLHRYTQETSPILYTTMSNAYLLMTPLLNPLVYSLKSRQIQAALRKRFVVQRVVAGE
The following applies: stereoisomer not certain. A digest of the protocol:
(§1)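 Each receptor–molecule pair is labelled responsive or non-responsive (inactive) according to whether the original authors judged the measured signal statistically different from baseline. The data were taken from the main text and supplementary material of published papers and checked for typos and inconsistencies. Assay methods differed by source, with transient luciferase assays in mammalian cell lines being common.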
For the compound `CCCCCCCCC(=O)O`, the “odorant receptor agonist call” value was “inactive”.

With `CCc1ncc(C)nc1CC`, the “odorant receptor agonist call” value was “inactive”.

For the compound `CCCCCCCCS`, the “odorant receptor agonist call” value was “inactive”.

Consider `CCCCCCC(C)=O`, for which the “odorant receptor agonist call” value was “inactive”.

For `CCc1nccnc1CC`, the “odorant receptor agonist call” value is “inactive”.

`COc1nccnc1C(C)C`: the “odorant receptor agonist call” value was “inactive”.

As for `CC(C)=CCCC(C)CCO` (stereo not given), the “odorant receptor agonist call” value is “inactive”.

Turning to `C=CCOC(=O)CCCCCC`, the “odorant receptor agonist call” value was “inactive”.

For the compound `COc1cnccn1`, the “odorant receptor agonist call” value is “inactive”.

For `CCC(C)c1nccnc1OC` (stereo not given), the “odorant receptor agonist call” value was “inactive”.

Take `CCCCOC=O`: the “odorant receptor agonist call” value is “inactive”.

For `CCCCCCCCCC(=O)[O-].[H+]`, the “odorant receptor agonist call” value is “inactive”.

For `CC12CCC(CC1=O)C2(C)C` (stereo not given), the “odorant receptor agonist call” value is “inactive”.

For another test, the target named is T2, UniProt Q7TQU8.
T2 sequence (whole entry): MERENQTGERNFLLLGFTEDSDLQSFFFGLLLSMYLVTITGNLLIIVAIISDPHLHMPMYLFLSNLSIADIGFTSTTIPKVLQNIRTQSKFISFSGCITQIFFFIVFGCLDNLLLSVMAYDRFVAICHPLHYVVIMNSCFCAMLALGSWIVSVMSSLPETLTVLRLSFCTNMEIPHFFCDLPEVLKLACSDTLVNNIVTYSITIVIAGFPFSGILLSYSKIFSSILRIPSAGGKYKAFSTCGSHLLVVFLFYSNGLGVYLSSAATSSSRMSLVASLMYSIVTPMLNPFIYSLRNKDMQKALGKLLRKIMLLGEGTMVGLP
The following applies: stereoisomer not certain. A digest of the protocol:
as §1
For the compound `CCCCCCCCC(=O)O`, the “odorant receptor agonist call” value is “inactive”.

Turning to `CCc1ncc(C)nc1CC`, the “odorant receptor agonist call” value was “inactive”.

As for `CCCCCCCCS`, the “odorant receptor agonist call” value was “inactive”.

`CCCCCCC(C)=O`: the “odorant receptor agonist call” value is “inactive”.

As for `CCc1nccnc1CC`, the “odorant receptor agonist call” value is “inactive”.

Regarding `COc1nccnc1C(C)C`, the “odorant receptor agonist call” value is “inactive”.

In the case of `CC(C)=CCCC(C)CCO` (stereo not given), the “odorant receptor agonist call” value was “inactive”.

Regarding `C=CCOC(=O)CCCCCC`, the “odorant receptor agonist call” value was “inactive”.

In the case of `COc1cnccn1`, the “odorant receptor agonist call” value was “inactive”.

For `CCC(C)c1nccnc1OC` (stereo not given), the “odorant receptor agonist call” value was “inactive”.

On to `CCCCOC=O`, for which the “odorant receptor agonist call” value is “inactive”.

`CCCCCCCCCC(=O)[O-].[H+]`: the “odorant receptor agonist call” value was “inactive”.

For `CC12CCC(CC1=O)C2(C)C` (stereo not given), the “odorant receptor agonist call” value was “inactive”.

The next test concerns the target T3, UniProt Q7TQV4.
T3 sequence (whole entry): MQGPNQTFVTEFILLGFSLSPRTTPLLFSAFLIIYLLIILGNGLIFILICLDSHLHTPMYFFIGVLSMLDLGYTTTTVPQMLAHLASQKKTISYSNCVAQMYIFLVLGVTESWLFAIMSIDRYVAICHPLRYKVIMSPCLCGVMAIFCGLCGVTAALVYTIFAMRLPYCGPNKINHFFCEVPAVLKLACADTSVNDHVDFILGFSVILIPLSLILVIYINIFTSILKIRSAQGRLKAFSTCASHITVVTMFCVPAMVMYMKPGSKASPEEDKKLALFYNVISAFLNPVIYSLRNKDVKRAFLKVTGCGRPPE
The following applies: stereoisomer not certain. A digest of the protocol:
as §1
Consider `CCCCCCCCC(=O)O`, for which the “odorant receptor agonist call” value is “inactive”.

`CCCCCCCCS`: the “odorant receptor agonist call” value was “inactive”.

For `O=c1ccc2ccccc2o1`, the “odorant receptor agonist call” value is “active”.

Take `CCCCCCC(C)=O`: the “odorant receptor agonist call” value was “inactive”.

Regarding `CC(C)=CCCC(C)CCO` (stereo not given), the “odorant receptor agonist call” value was “inactive”.

For the compound `C=CCOC(=O)CCCCCC`, the “odorant receptor agonist call” value was “inactive”.

As for `CCCCOC=O`, the “odorant receptor agonist call” value is “inactive”.

Take `CCCCCCCCCC(=O)[O-].[H+]`: the “odorant receptor agonist call” value was “inactive”.

In the case of `CC12CCC(CC1=O)C2(C)C` (stereo not given), the “odorant receptor agonist call” value is “inactive”.

The next test has as its target T4, UniProt Q7TR71.
T4 sequence (whole entry): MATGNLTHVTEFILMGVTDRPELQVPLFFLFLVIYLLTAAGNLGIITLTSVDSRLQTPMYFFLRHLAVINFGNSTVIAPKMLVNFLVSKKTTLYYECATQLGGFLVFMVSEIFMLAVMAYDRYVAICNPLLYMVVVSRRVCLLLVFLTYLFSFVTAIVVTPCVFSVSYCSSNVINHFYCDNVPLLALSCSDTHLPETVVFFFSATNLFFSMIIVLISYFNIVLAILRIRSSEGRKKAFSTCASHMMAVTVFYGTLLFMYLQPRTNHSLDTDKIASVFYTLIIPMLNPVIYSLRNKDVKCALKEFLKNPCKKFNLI
The following applies: stereoisomer not certain. A digest of the protocol:
as §1
Turning to `CCCCCCCCC(=O)O`, the “odorant receptor agonist call” value was “inactive”.

For the compound `CCCCCCCCS`, the “odorant receptor agonist call” value is “inactive”.

For `O=c1ccc2ccccc2o1`, the “odorant receptor agonist call” value was “active”.

`CCCCCCC(C)=O`: the “odorant receptor agonist call” value was “inactive”.

On to `CC(C)=CCCC(C)CCO` (stereo not given), for which the “odorant receptor agonist call” value was “inactive”.

On to `C=CCOC(=O)CCCCCC`, for which the “odorant receptor agonist call” value is “inactive”.

With `CCCCOC=O`, the “odorant receptor agonist call” value was “inactive”.

Regarding `CCCCCCCCCC(=O)[O-].[H+]`, the “odorant receptor agonist call” value was “inactive”.

With `CC12CCC(CC1=O)C2(C)C` (stereo not given), the “odorant receptor agonist call” value is “active”.

For the next test, the target named is T5, UniProt Q7TR79.
T5 sequence (whole entry): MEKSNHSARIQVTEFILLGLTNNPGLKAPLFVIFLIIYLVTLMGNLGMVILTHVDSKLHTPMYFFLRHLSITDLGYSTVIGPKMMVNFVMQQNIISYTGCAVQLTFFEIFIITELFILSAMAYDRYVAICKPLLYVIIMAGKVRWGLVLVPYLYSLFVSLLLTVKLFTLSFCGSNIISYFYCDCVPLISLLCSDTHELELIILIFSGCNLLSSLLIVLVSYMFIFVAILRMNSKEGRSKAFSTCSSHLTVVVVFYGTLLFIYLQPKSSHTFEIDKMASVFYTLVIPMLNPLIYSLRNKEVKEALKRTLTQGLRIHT
The following applies: stereoisomer not certain. A digest of the protocol: as §1
On to `CCCCCCCCC(=O)O`, for which the “odorant receptor agonist call” value is “inactive”.

With `CCc1ncc(C)nc1CC`, the “odorant receptor agonist call” value is “inactive”.

On to `CCCCCCCCS`, for which the “odorant receptor agonist call” value is “inactive”.

Regarding `CCCCCCC(C)=O`, the “odorant receptor agonist call” value is “inactive”.

For `CCc1nccnc1CC`, the “odorant receptor agonist call” value was “inactive”.

Turning to `COc1nccnc1C(C)C`, the “odorant receptor agonist call” value is “inactive”.

For the compound `CC(C)=CCCC(C)CCO` (stereo not given), the “odorant receptor agonist call” value is “inactive”.

Turning to `C=CCOC(=O)CCCCCC`, the “odorant receptor agonist call” value was “inactive”.

On to `COc1cnccn1`, for which the “odorant receptor agonist call” value was “inactive”.

As for `CCC(C)c1nccnc1OC` (stereo not given), the “odorant receptor agonist call” value was “inactive”.

Regarding `CCCCOC=O`, the “odorant receptor agonist call” value was “inactive”.

With `CCCCCCCCCC(=O)[O-].[H+]`, the “odorant receptor agonist call” value is “inactive”.

Take `CC12CCC(CC1=O)C2(C)C` (stereo not given): the “odorant receptor agonist call” value was “inactive”.

The next test concerns the target T6, UniProt Q7TRA3.
T6 sequence (whole entry): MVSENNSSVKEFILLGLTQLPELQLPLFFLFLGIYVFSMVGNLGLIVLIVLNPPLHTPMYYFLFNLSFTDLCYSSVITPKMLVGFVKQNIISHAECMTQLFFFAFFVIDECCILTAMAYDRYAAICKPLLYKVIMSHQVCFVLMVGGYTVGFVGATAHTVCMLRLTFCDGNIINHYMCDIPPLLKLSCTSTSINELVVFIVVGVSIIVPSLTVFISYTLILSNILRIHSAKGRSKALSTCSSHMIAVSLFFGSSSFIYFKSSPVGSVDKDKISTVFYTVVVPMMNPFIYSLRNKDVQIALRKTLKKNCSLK
To be noted: stereoisomer not certain. A digest of the protocol:
as §1
On to `CCCCCCCCC(=O)O`, for which the “odorant receptor agonist call” value is “inactive”.

Take `CCCCCCCCS`: the “odorant receptor agonist call” value is “inactive”.

For the compound `O=c1ccc2ccccc2o1`, the “odorant receptor agonist call” value is “active”.

Take `CCCCCCC(C)=O`: the “odorant receptor agonist call” value is “inactive”.

As for `CC(C)=CCCC(C)CCO` (stereo not given), the “odorant receptor agonist call” value is “inactive”.

Turning to `C=CCOC(=O)CCCCCC`, the “odorant receptor agonist call” value was “inactive”.

As for `CCCCOC=O`, the “odorant receptor agonist call” value is “inactive”.

As for `CCCCCCCCCC(=O)[O-].[H+]`, the “odorant receptor agonist call” value was “inactive”.

Consider `CC12CCC(CC1=O)C2(C)C` (stereo not given), for which the “odorant receptor agonist call” value was “inactive”.

A further test has as its target T7, UniProt Q7TRE4.
T7 sequence (whole entry): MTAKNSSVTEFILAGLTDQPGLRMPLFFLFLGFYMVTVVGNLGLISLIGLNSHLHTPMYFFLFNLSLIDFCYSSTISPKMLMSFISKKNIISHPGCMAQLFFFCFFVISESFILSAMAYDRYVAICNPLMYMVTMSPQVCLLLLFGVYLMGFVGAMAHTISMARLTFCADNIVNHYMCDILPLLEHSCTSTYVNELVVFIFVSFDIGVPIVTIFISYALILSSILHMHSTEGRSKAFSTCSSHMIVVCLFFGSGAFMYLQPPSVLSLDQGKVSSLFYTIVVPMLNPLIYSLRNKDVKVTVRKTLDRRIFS
The following applies: stereoisomer not certain. A digest of the protocol:
as §1
Regarding `CCCCCCCCC(=O)O`, the “odorant receptor agonist call” value was “inactive”.

Turning to `CCCCCCCCS`, the “odorant receptor agonist call” value is “inactive”.

Take `O=c1ccc2ccccc2o1`: the “odorant receptor agonist call” value was “active”.

With `CCCCCCC(C)=O`, the “odorant receptor agonist call” value is “inactive”.

`CC(C)=CCCC(C)CCO` (stereo not given): the “odorant receptor agonist call” value is “inactive”.

Take `C=CCOC(=O)CCCCCC`: the “odorant receptor agonist call” value was “inactive”.

Consider `CCCCOC=O`, for which the “odorant receptor agonist call” value was “inactive”.

Take `CCCCCCCCCC(=O)[O-].[H+]`: the “odorant receptor agonist call” value was “inactive”.

For the compound `CC12CCC(CC1=O)C2(C)C` (stereo not given), the “odorant receptor agonist call” value is “inactive”.
